Source: PubChem (several laboratories)
PLCb3 inh: PLC-beta3 (human) inhibition, primary screen; Q01970; Purified PLC-beta3, fluorogenic substrate, fluorescence; inhibition, % at 12.2 µM; hit rate 0.18% among 370,000; AID 720704; in the data active = inhibition above about 11%;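 note: 0% = median of compound wells on plate and 100% = full blocker control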
Target sequence (Q01970 whole entry, looked up): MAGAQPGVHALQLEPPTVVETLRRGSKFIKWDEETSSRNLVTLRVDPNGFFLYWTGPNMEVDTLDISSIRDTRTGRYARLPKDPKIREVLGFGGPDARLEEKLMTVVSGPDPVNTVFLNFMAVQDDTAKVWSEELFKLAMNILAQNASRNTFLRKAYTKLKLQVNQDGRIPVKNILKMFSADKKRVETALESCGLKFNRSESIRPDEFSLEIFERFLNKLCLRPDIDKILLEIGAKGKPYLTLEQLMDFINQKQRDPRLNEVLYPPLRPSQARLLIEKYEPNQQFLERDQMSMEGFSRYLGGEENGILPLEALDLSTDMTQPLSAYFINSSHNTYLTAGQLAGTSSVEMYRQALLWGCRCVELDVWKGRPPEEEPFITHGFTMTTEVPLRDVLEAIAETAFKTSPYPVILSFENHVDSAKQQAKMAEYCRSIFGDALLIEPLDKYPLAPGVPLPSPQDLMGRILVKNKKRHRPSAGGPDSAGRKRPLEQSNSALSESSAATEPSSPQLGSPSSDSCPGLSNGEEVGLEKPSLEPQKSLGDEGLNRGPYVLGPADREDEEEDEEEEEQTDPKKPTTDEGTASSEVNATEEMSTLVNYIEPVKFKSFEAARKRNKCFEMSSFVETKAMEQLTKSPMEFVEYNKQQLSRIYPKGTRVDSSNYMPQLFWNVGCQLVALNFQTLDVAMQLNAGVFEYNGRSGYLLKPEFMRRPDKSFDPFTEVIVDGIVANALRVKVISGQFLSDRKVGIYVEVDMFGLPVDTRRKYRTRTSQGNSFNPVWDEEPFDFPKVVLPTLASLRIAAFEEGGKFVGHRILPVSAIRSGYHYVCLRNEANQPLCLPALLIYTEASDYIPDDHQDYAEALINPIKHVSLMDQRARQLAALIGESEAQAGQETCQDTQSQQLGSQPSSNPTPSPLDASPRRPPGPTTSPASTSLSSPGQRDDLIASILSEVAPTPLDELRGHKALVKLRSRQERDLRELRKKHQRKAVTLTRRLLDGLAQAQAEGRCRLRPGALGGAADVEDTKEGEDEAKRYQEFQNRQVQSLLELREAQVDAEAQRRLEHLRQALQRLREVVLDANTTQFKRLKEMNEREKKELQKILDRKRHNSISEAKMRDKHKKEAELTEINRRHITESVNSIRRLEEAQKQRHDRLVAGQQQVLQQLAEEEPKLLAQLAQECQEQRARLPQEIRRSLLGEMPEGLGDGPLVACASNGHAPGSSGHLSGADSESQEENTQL
Arr AP2 block: inhibitors of human beta-arrestin and AP2 interaction; AID 504490; FITC-arrestin peptide / GST-AP2 beads, flow cytometry; AP2 beta2 appendage carries R879A mutation; inhibition, % at 10 µM; hit rate 0.31% among 340,000;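 active = inhibition above a set limit, near 3 SD of compounds lacking own fluorescence, cut at about 54% in these data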;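 note: plate controls were DMSO wells for no effect and 5 µM unlabelled arrestin peptide for full effect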
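System: GST-tagged AP2 beta2-adaptin appendage (R879A) on 4 µm glutathione beads / Reagent: FITC-arrestin peptide, 50 nM / Detection: HyperCyt-sampled flow cytometry, FL1 channel, ex 488/em 535 nm / Timing: 12 min plus 1 h, RT / Buffer or medium: PBS plus Tween 20 (0.05%) and BSA (0.1%)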
PLCg1 inh: inhibitors of human phospholipase C gamma1; P19174; purified PLC-gamma1, fluorogenic substrate, fluorescence; inhibition, % at 12.2 µM; hit rate 0.84% among 370,000; in the data active = inhibition above about 9.5%
NTR1 ag: NTR1 (human) agonism; NTR1-U2OS beta-arrestin-GFP spot imaging, agonist mode; hit rate 0.17% among 330,000; activation, % at 20 µM; AID 493036; P30989;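 active = activation at or above 40% of the spot to cytoplasm intensity ratio, with at least 20 cells analyzed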;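 note: 0% = DMSO without peptide and 100% = 100 nM NTR1 peptide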
Arr-AP2 CP1: inhibitors of human beta-arrestin and AP2 interaction; shares compounds with Arr AP2 block; GST-AP2 beads, FITC arrestin peptide binding, flow cytometry; GST-fused beta2-adaptin appendage, R879A mutant; inhibition, % at 10 µM; hit rate 2% among 1,300; AID 504908;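 active = inhibition above a set limit, roughly 3 SD of non-fluorescent compound noise, cut at about 38% in these data; inactive = inhibition at or below that limit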;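 note: loss of bead fluorescence from 50 nM FITC arrestin peptide bound to appendage; 0% = negative control wells and 100% = excess unlabelled arrestin peptide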
GST GSH counter: counter-screen for beta-arrestin AP2 inhibitors: GST-GSH bead binding; shares compounds with Arr AP2 block; GST-fluorescein binding to GSH beads, fluorescence; inhibition, % at 10 µM; hit rate 2% among 1,300; AID 588338;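 active = inhibition above 50%, about 3 SD of the inhibition seen with non-fluorescent compounds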;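 note: fluorescein maleimide labelled GST captured on 4 micron glutathione beads; higher means more loss of bead fluorescence from quenching or blocked binding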
Starred values were filed as active, the others as inactive; i = inactive; · = no result shown. In the library only some 1.3% were active in any assay of this set; here they are far more common.

SMILES | PLCb3 inh | Arr AP2 block | PLCg1 inh | NTR1 ag | Arr-AP2 CP1 | GST GSH counter
COc1ccccc1NS(=O)(=O)c1cccc(C(=O)N2CCCCCC2)c1 | -9 | 55* | -4 | 2 | -4 | -7
COC(=O)[C@]12C[C@H](CC(=O)N3CCOCC3)C(=O)N(CCC3=CCCCC3)C1=C[C@H](C(C)C)O[C@@H]2C1CC1 | 4 | · | -1 | · | · | ·
Nc1ncc(-n2cncn2)c(-c2ccc(Cl)cc2)n1 | -12 | 56* | -10 | -1 | -11 | -2
Cc1ccc(NS(=O)(=O)c2ccc3c(c2)OCCCO3)cc1S(=O)(=O)N1CCOCC1 | -7 | 58* | 2 | 1 | 1 | -1
COC(=O)[C@@]12CCCCC3=C1N(CCC3)C(=O)[C@H]2CC(=O)N1CCSCC1 | -2 | · | -3 | · | · | ·
CCCCCCN1CCS(=O)(=O)N(Cc2ccc(F)cc2)C(C(=O)OC)C1 (stereo not drawn) | -4 | · | 1 | · | · | ·
COC(=O)c1cc(-c2cccc(C(F)(F)F)c2)c(=O)n2c1CCC2 | -19 | · | -8 | · | · | ·
Cc1ccc(-n2c(SC/C=C/c3ccccc3)nnc2-c2cccs2)cc1 | -1 | · | -2 | · | · | ·
O=C(c1ccccc1)n1ccc2ccc(-c3ccc4ccn(C(=O)c5ccccc5)c4c3)cc21 | -16 | · | -7 | · | · | ·
Cc1ccc(-c2nnn(CC(=O)NCc3ccccc3)n2)c(-n2cnnn2)c1 | 0 | 8 | 1 | 2 | · | ·
Cc1cc(C)n2[nH]c(=O)c(N=Nc3cccc(Cl)c3)c2n1 | 3 | 90* | 1 | 2 | 2 | -5
N#Cc1c(NC(=O)CSc2ncnc3c2cnn3-c2ccccc2Cl)sc2c1CCCC2 | -2 | 60* | -1 | 4 | -19 | 0
C[C@H](CO)N1C[C@H](C)[C@H](CN(C)C(=O)C2CCCCC2)OCc2cnnn2CCCC1=O | 3 | · | 2 | · | · | ·
CCOc1ccccc1NC(=O)Cn1c(=O)c2ccccc2n(CC)c1=O | 3 | 5 | 1 | 1 | 7 | -6
COc1ccc(-c2cc(C3CCN(Cc4ccc([N+](=O)[O-])cc4)CC3)[nH]n2)cc1 | -4 | 7 | -2 | 4 | · | ·
O=C(Cn1c(=O)[nH]c2ccccc2c1=O)Nc1ccc2c(c1)OCO2 | -9 | -2 | -5 | 1 | 1 | 0
CN1C2=CC=CC=CC2=[N+](C)C12C=CC(=[N+]([O-])[O-])C=C2[N+](=O)[O-] (stereo not drawn) | -6 | 54* | 1 | 0 | 2 | -7
CN1C[C@]2(C=C3CCCCC3n3c(=O)n(-c4ccccc4)c(=O)n32)N(C(=O)OCc2ccccc2)C1=NC(=O)c1ccccc1 (stereo partly drawn) | 3 | · | 3 | · | · | ·
Cc1c(C(=O)c2ccc(F)cc2F)c2ccccn2c1CCC#N | -397 | 62* | -265 | -1 | 3 | -5
Oc1ccc(-c2csc(Nc3ccc4c(c3)OCO4)n2)c(O)c1 | -77 | 5 | -50 | · | · | ·
O=C(Cc1ccccc1[N+](=O)[O-])N1CCN(c2ccccc2F)CC1 | 6 | 61* | 6 | -3 | 1 | 4
COC(=O)C(N)Cc1ccc(O)c(O)c1 (stereo not drawn) | -14 | 81* | -8 | 0 | 9 | -7
CCCSc1nc2ccccc2n1CC(=O)O | 1 | -2 | -1 | 0 | · | ·
CN(C)c1ccc(/C=N\Nc2nc(-c3ccccc3)cc(=O)[nH]2)cc1 | -25 | 102* | -23 | 4 | -2 | -2
COc1ccc(S(=O)(=O)N2CCCCCC2)cc1C(=O)NCCc1ccccc1 | -2 | 61* | 1 | 0 | 19 | -3
SMILES | PLCb3 inh | Arr AP2 block | PLCg1 inh | NTR1 ag | Arr-AP2 CP1 | GST GSH counter
Cc1ccc(-c2nc3ncccn3c2NC(=O)c2cccc(C)c2)cc1 | -349 | · | -271 | · | · | ·
COc1ccc2c(c1)CN1C(=O)N(CC(C)C)S(=O)(=O)CC21 (stereo not drawn) | -2 | · | 1 | · | · | ·
O=C(NN1CCOCC1)c1cccc(Cl)c1 | -10 | 71* | 0 | -1 | 1 | -11
COc1ccc(CSc2nnc(SCC(=O)Nc3ccc4c(c3)OCO4)s2)cc1 | -4 | · | -1 | · | · | ·
CC(=O)OCC(=O)Nc1ccc(N=Nc2ccccc2)cc1 | 10 | 8 | 7 | -2 | · | ·
Cn1nc(C(=O)N2CCN(c3ccc(Cl)cc3)CC2)c2c1-c1ccccc1S(=O)(=O)C2 | -8 | 55* | 3 | 2 | -7 | -14
CCCc1cc2c(O)ccc(O)c2c(=O)o1 | -248 | · | -211 | · | · | ·
Cc1ccccc1CCNC(=O)C1CCC(=O)N(CCc2cccc(F)c2)C1 (stereo not drawn) | -2 | 8 | 1 | 0 | -9 | -4
O=C1NC(=S)N/C1=C/C=C/c1ccccc1 | -8 | 106* | -7 | 0 | -9 | 2
Nc1nc(-c2ccccc2)nc2sc3c(c12)CCCC3 | -63 | 65* | -47 | 8 | 21 | -3
CC(C)C(=O)OCCCN1C(=O)CCC12CCC(c1ccccc1)CC2 (stereo not drawn) | 0 | · | -3 | · | · | ·
Cc1nc(C)c(C(=O)O)c(-c2cccs2)c1C(=O)O | 0 | 74* | 2 | -1 | -8 | -3
CC1CCC(C(C)C)C(OCC(O)CN2CCCC(C)C2)C1 (stereo not drawn) | -2 | -22 | 3 | 3 | · | ·
CC(C)c1ccc(OCc2ccc(C(=O)N3CCN(c4ccccn4)CC3)cc2)cc1 | -2 | 56* | -1 | 11 | 11 | -7
O=[N+]([O-])c1ccc(NS(=O)(=O)c2cccc3cccnc23)cc1 | -3 | 55* | 7 | 1 | -2 | -2
Cc1ccc(S(=O)(=O)N2C(N)=C(C(=O)NCc3ccc(Br)cc3)C(c3ccc(Cl)cc3)C2C(=O)c2ccccc2)cc1 (stereo not drawn) | -13 | · | -9 | · | · | ·
CCCc1cc(=O)[nH]c(SCC(=O)Nc2c(C)cccc2C)n1 | · | 1 | · | 0 | · | ·
Cc1cnc(C(=O)OCC(=O)NCc2cccc(Cl)c2)cn1 | -1 | -4 | 1 | 0 | · | ·
O=C(CN1C(=O)CS/C1=C\c1nc(-c2ccc(Cl)cc2)cs1)Nc1cccnc1Cl | -2 | 61* | -3 | 7 | 9 | 2
Cc1ccccc1NC(=O)/C(C#N)=C\c1ccsc1 | 2 | 25 | 4 | 1 | · | ·
O=C(NCCc1c[nH]c2ccccc12)OCc1cn(Cc2cc(F)ccc2F)nn1 | -2 | · | -2 | · | · | ·
CCOc1ccc(C(C)=O)cc1N1C(=O)C2C3C=CC(O3)C2C1=O (stereo not drawn) | · | 78* | · | 0 | -2 | -6
